Laboratory results: ChEMBL document CHEMBL1153724, “Multivalent binding oligomers inhibit HIV Tat-TAR interaction critical for viral replication” (Bioorg Med Chem Lett, 2009)
Active and inactive are the calls of the source. No cut-off for these calls is given here.

How the values were obtained:
Nucleic Acid [1] = assay: Inhibition of fluorescein labeled Tat-peptide binding to HIV1 TAR RNA after 60 mins by FRET assay; assay type: nucleic-acid assay, Human immunodeficiency virus 1
Summary of the method: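 Competition assay: inhibition of association between TAR RNA and a fluorescently labeled Tat-derived peptide, read by fluorescence; IC50 values derived.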

PBMC = assay: Cytotoxicity against human PBMC cells by XTT assay; assay type: cell-based
[2] = Cytotoxicity in human HeLa cells transfected with HIV Rev-LTR by FITC-conjugated DAPI staining by fluorescence microscopy; assay type: cell-based; settings: read-out: TC50 (the source's name)
[3] = Cytotoxicity in human HeLa cells transfected with HIV Tat-LTR by FITC-conjugated DAPI staining by fluorescence microscopy; assay type: cell-based; settings: read-out: TC50 (the source's name)
[4] = tested on: Human immunodeficiency virus 1; assay: Antiviral activity against HIV1 Ba-L infected in PBMCs assessed as reverse transcriptase activity after 7 days by MTS assay; assay type: functional, organism-based; settings: Human immunodeficiency virus 1, Ba-L, 168 h
[5] = Inhibition of HIV1 Rev transfected in human HeLa cells after 48 hrs by duel luciferase reporter gene assay; assay type: cell-based; settings: Human immunodeficiency virus 1, HeLa
Summary of the method: (§1)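 Analogous stably modified HeLa dual-luciferase system for Rev-RRE function, used as a specificity control; activity followed by luminescence up to 100 μM.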

[6] = tested on: Human immunodeficiency virus 1; assay: Antiviral activity against HIV1 BCF02 infected in PBMCs assessed as reverse transcriptase activity after 7 days by XTT assay; assay type: functional, organism-based; settings: Human immunodeficiency virus 1, BCF02, 168 h
Nucleic Acid [7] = assay: Inhibition of fluorescein labeled Rev binding to HIV1 RRE RNA assessed as decrease of fluorescent anisotropy at 20 uM after 1 hour by fluorescence polarization-based assay; assay type: nucleic-acid assay, Human immunodeficiency virus 1
Summary of the method: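 Competition assay tracking Rev binding to RRE by fluorescence; tested up to 20 μM.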

[8] = tested on: Human immunodeficiency virus 1; assay: Antiviral activity against HIV1 97ZA003 infected in PBMCs assessed as reverse transcriptase activity after 7 days by XTT assay; assay type: functional, organism-based; settings: Human immunodeficiency virus 1, 97ZA003, 168 h
[9] = tested on: Human immunodeficiency virus 1; assay: Inhibition of HIV1 viral entry into the human TZM-bl cells assessed as decrease of luminescence at 25 uM after 18 hrs by luciferase reporter gene assay; assay type: functional, organism-based
Summary of the method: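 Viral entry checked in TZM-bl cells with a cell-based entry inhibition assay at concentrations up to 25 μM.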

[10] = tested on: Human immunodeficiency virus 1; assay: Antiviral activity against HIV1 HT/92/599 infected in PBMCs assessed as reverse transcriptase activity after 7 days by XTT assay; assay type: functional, organism-based; settings: Human immunodeficiency virus 1, HT/92/599, 168 h
[11] = tested on: Human immunodeficiency virus 1; assay: Antiviral activity against HIV1 UG/92/029 infected in PBMCs assessed as reverse transcriptase activity after 7 days by XTT assay; assay type: functional, organism-based; settings: Human immunodeficiency virus 1, UG/92/029, 168 h
[12] = tested on: Human immunodeficiency virus 1; assay: Antiviral activity against HIV1 BR/93/020 infected in PBMCs assessed as reverse transcriptase activity after 7 days by XTT assay; assay type: functional, organism-based; settings: Human immunodeficiency virus 1, BR/93/020, 168 h
[13] = tested on: Human immunodeficiency virus 1; assay: Antiviral activity against HIV1 JV1083 infected in PBMCs assessed as reverse transcriptase activity after 7 days by XTT assay; assay type: functional, organism-based; settings: Human immunodeficiency virus 1, JV1083, 168 h
[14] = tested on: Human immunodeficiency virus 1; assay: Antiviral activity against HIV1 UG/92/001 infected in PBMCs assessed as reverse transcriptase activity after 7 days by XTT assay; assay type: functional, organism-based; settings: Human immunodeficiency virus 1, UG/92/001, 168 h
[15] = tested on: Human immunodeficiency virus 1; assay: Antiviral activity against HIV1 CMU06 infected in PBMCs assessed as reverse transcriptase activity after 7 days by XTT assay; assay type: functional, organism-based; settings: Human immunodeficiency virus 1, CMU06, 168 h
Nucleic Acid [16] = assay: Induction of aggregation of 32P labeled HIV1 TAR RNA after 60 mins by native gel electrophoresis; assay type: nucleic-acid assay, Human immunodeficiency virus 1
Nucleic Acid [17] = assay: Selectivity for HIV1 TAR RNA over HIV1 RRE RNA; assay type: nucleic-acid assay; settings: Human immunodeficiency virus 1
HeLa = assay: Inhibition of HIV1 Rev transfected in human HeLa cells up to 100 uM after 48 hrs by duel luciferase reporter gene assay; assay type: cell-based; settings: Human immunodeficiency virus 1; summary of the method: as §1

C[C@@H](CN[C@H](CN[C@H](CN[C@H](CN[C@H](CNCCC(N)=O)Cc1ccc(O)cc1)Cc1ccc(O)cc1)Cc1ccc(O)cc1)Cc1ccc(O)cc1)NC[C@@H](N)Cc1ccc(O)cc1
EC50 (Nucleic Acid [1]): 3.94 µM

NCCCC[C@@H](CN[C@H](CN[C@H](CN[C@H](CNCCC(N)=O)Cc1ccc(O)cc1)Cc1ccc(O)cc1)Cc1ccc(O)cc1)NC[C@H](Cc1ccc(O)cc1)NC[C@@H](N)Cc1ccc(O)cc1
IC50 (PBMC): 80 µM
CC50 [2]: > 100 µM
EC50 (Nucleic Acid [1]): 0.45 µM
CC50 [3]: > 100 µM
IC50 [4]: 7 µM
IC50 [5]: > 100 µM

C[C@@H](CN[C@H](CN[C@H](CN[C@H](CNCCC(N)=O)Cc1ccc(O)cc1)Cc1ccc(O)cc1)Cc1ccc(O)cc1)NC[C@H](Cc1ccc(O)cc1)NC[C@H](Cc1ccc(O)cc1)NC[C@@H](N)Cc1ccc(O)cc1
IC50 [6]: 16.3 µM
IC50 (PBMC): 55 µM
CC50 [2]: > 100 µM
EC50 (Nucleic Acid [1]): 0.5 µM
IC50 (Nucleic Acid [7]): > 20 µM
CC50 [3]: > 100 µM
IC50 [8]: 25 µM
inhibition [9]: inactive
IC50 [10]: 4.5 µM
IC50 [11]: 2.3 µM
IC50 [12]: 5.1 µM
IC50 [4]: 4 µM
IC50 [13]: 11.9 µM
IC50 [14]: 2.3 µM
IC50 [15]: 18.2 µM
IC50 [5]: 60 µM

NC(=O)CCNC[C@H](Cc1ccc(O)cc1)NC[C@H](Cc1ccc(O)cc1)NC[C@H](Cc1ccc(O)cc1)NC[C@@H](N)Cc1ccc(O)cc1
IC50 (PBMC): 46 µM
EC50 (Nucleic Acid [1]): 8.9 µM
IC50 (Nucleic Acid [7]): > 20 µM
EC50 (Nucleic Acid [16]): 450 µM
IC50 [4]: 11 µM

NC(=O)CCNC[C@H](Cc1ccc(O)cc1)NC[C@H](Cc1ccc(O)cc1)NC[C@H](Cc1ccc(O)cc1)NC[C@H](Cc1ccc(O)cc1)NC[C@@H](N)Cc1ccc(O)cc1
IC50 (PBMC): 67 µM
CC50 [2]: > 100 µM
EC50 (Nucleic Acid [1]): 2.96 µM
IC50 (Nucleic Acid [7]): > 20 µM
CC50 [3]: > 100 µM
EC50 (Nucleic Acid [16]): 220 µM
IC50 [4]: 9 µM
IC50 [5]: > 100 µM

NC(=O)CCNC[C@H](Cc1ccc(O)cc1)NC[C@H](Cc1ccc(O)cc1)NC[C@H](Cc1ccc(O)cc1)NC[C@H](Cc1ccc(O)cc1)NC[C@H](Cc1ccc(O)cc1)NC[C@H](Cc1ccc(O)cc1)NC[C@H](Cc1ccc(O)cc1)NC[C@@H](N)Cc1ccc(O)cc1
EC50 (Nucleic Acid [1]): 0.18 µM

C[C@@H](CN[C@H](CN[C@H](CN[C@H](CNCCC(N)=O)Cc1ccc(O)cc1)Cc1ccc(O)cc1)Cc1ccc(O)cc1)NC[C@H](Cc1ccc(O)cc1)NC[C@H](Cc1ccc(O)cc1)NC[C@H](Cc1ccc(O)cc1)NC[C@@H](N)Cc1ccc(O)cc1
EC50 (Nucleic Acid [1]): 0.18 µM
CC50 [3]: 2.4 µM

NCCCC[C@@H](CN[C@H](CN[C@H](CN[C@H](CNCCC(N)=O)Cc1ccc(O)cc1)Cc1ccc(O)cc1)Cc1ccc(O)cc1)NC[C@H](Cc1c[nH]c2ccccc12)NC[C@@H](N)Cc1ccc(O)cc1
EC50 (Nucleic Acid [1]): 0.3 µM

NC(=O)CCNC[C@H](Cc1ccc(O)cc1)NC[C@H](Cc1ccc(O)cc1)NC[C@H](Cc1ccc(O)cc1)NC[C@H](Cc1ccc(O)cc1)NC[C@H](Cc1ccc(O)cc1)NC[C@H](Cc1ccc(O)cc1)NC[C@@H](N)Cc1ccc(O)cc1
EC50 (Nucleic Acid [1]): 0.47 µM

C[C@H](N)CN[C@@H](C)CN[C@@H](C)CN[C@@H](C)CN[C@@H](C)CN[C@H](CNCCC(N)=O)Cc1ccc(O)cc1
EC50 (Nucleic Acid [1]): 13.9 µM

NC(=O)CCNC[C@H](Cc1ccc(O)cc1)NC[C@H](Cc1ccc(O)cc1)NC[C@H](Cc1ccc(O)cc1)NC[C@H](Cc1ccc(O)cc1)NC[C@H](Cc1ccc(O)cc1)NC[C@@H](N)Cc1ccc(O)cc1
IC50 [6]: 18.9 µM
IC50 (PBMC): 76 µM
CC50 [2]: > 100 µM
Selectivity Index (Nucleic Acid [17]): 20
EC50 (Nucleic Acid [1]): 1.7 µM
IC50 (Nucleic Acid [7]): > 20 µM
CC50 [3]: > 100 µM
IC50 [8]: 27 µM
inhibition [9]: inactive
IC50 [10]: 8.8 µM
IC50 [11]: 6.7 µM
EC50 (Nucleic Acid [16]): 40 µM
IC50 [12]: 4.7 µM
IC50 [4]: 2 µM
IC50 [13]: 13.1 µM
IC50 [14]: 6 µM
IC50 [15]: 19 µM
IC50 [5]: 34 µM

C[C@H](N)CN[C@H](CN[C@H](CN[C@H](CN[C@H](CN[C@H](CNCCC(N)=O)Cc1ccc(O)cc1)Cc1ccc(O)cc1)Cc1ccc(O)cc1)Cc1ccc(O)cc1)Cc1ccc(O)cc1
EC50 (Nucleic Acid [1]): 3.26 µM

NCCCC[C@@H](CN[C@H](CNCCC(N)=O)Cc1ccc(O)cc1)NC[C@H](Cc1ccc(O)cc1)NC[C@H](CCCCN)NC[C@H](Cc1c[nH]c2ccccc12)NC[C@@H](N)Cc1ccc(O)cc1
EC50 (Nucleic Acid [1]): 0.24 µM
CC50 [3]: 12 µM

NCCCC[C@@H](CN[C@H](CNCCC(N)=O)Cc1ccc(O)cc1)NC[C@H](Cc1ccc(O)cc1)NC[C@H](CCCCN)NC[C@H](Cc1ccc(O)cc1)NC[C@@H](N)Cc1ccc(O)cc1
EC50 (Nucleic Acid [1]): 0.36 µM
CC50 [3]: 38 µM

C[C@@H](CN[C@H](CNCCC(N)=O)Cc1ccc(O)cc1)NC[C@H](Cc1ccc(O)cc1)NC[C@H](Cc1ccc(O)cc1)NC[C@H](Cc1ccc(O)cc1)NC[C@@H](N)Cc1ccc(O)cc1
EC50 (Nucleic Acid [1]): 1.93 µM

C[C@@H](CN[C@H](CN[C@H](CNCCC(N)=O)Cc1ccc(O)cc1)Cc1ccc(O)cc1)NC[C@H](Cc1ccc(O)cc1)NC[C@H](Cc1ccc(O)cc1)NC[C@@H](N)Cc1ccc(O)cc1
EC50 (Nucleic Acid [1]): 3.32 µM

C[C@@H](CN[C@H](CN[C@H](CN[C@H](CNCCC(N)=O)Cc1ccc(O)cc1)Cc1ccc(O)cc1)Cc1ccc(O)cc1)NC[C@H](Cc1ccc(O)cc1)NC[C@@H](N)Cc1ccc(O)cc1
IC50 [6]: 20.1 µM
IC50 (PBMC): 56 µM
CC50 [2]: > 100 µM
Selectivity Index (Nucleic Acid [17]): 20
inhibition (HeLa): inactive
EC50 (Nucleic Acid [1]): 1.63 µM
IC50 (Nucleic Acid [7]): > 20 µM
CC50 [3]: > 100 µM
IC50 [8]: 32 µM
inhibition [9]: inactive
IC50 [10]: 12.7 µM
IC50 [11]: 4.5 µM
IC50 [12]: 7.5 µM
IC50 [4]: 5 µM
IC50 [13]: 17.8 µM
IC50 [14]: 5.1 µM
IC50 [15]: 7.7 µM
IC50 [5]: > 100 µM

NC(=O)CCNC[C@H](Cc1ccc(O)cc1)NC[C@H](Cc1ccc(O)cc1)NC[C@@H](N)Cc1ccc(O)cc1
CC50 [2]: > 100 µM
EC50 (Nucleic Acid [1]): 83.8 µM
IC50 (Nucleic Acid [7]): > 50 µM
CC50 [3]: > 100 µM
EC50 (Nucleic Acid [16]): 490 µM
IC50 [5]: > 100 µM
